Data on six compounds can be found in ChEMBL document CHEMBL3585284, “Preparation and biological evaluation of conformationally constrained BACE1 inhibitors” (Bioorg Med Chem, 2015).

A short description of data set [1]: Dissociation constant, pKa of the compound. In kind it is physicochemical.
Data set [2] concerns P-gp. Description: Efflux ratio in P-gp expressing MDCK cells. The conditions noted are these: dog, MDCK-MDR1. In kind it is ADME, cell-based, Canis lupus familiaris.
The test system of data set [3] is P-gp. Description: Permeability in P-gp expressing MDCK cells. In kind it is ADME, cell-based, Canis lupus familiaris. The conditions noted are these: dog, MDCK-MDR1; read-out: permeability.
For data set [4], the system named is Brain. Description: Drug level in brain of PDAPP (V717F) transgenic mouse at 100 mg/kg, sc. The class given is ADME, organism-based. The conditions noted are these: in vivo, read-out: Drug uptake. In short, it runs like this:
(§1)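 Brain and plasma samples from PDAPP mice dosed subcutaneously were homogenized (brain) and mixed with methanol/acetonitrile (1:1, v/v) containing internal standard to precipitate protein. After centrifugation, supernatant was diluted 4-fold with water/methanol (1:1, v/v). Drug was quantified against calibration standards by LC–MS/MS on a C18 column.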

The nature of data set [5]: Drug metabolism in mouse microsomes. In kind it is ADME, Microsome.
Data set [6] relates to Plasma. Description: Plasma concentration in PDAPP (V717F) transgenic mouse at 100 mg/kg, sc. The class given is ADME, organism-based. The conditions noted are these: in vivo. An outline of the steps: as §1

The pKa is the pH at which an ionisable group is half protonated. As a reminder, the efflux ratio is a quotient of directional permeabilities that is used to spot active efflux. In turn, `Cl.NC1=NC2CCC(NC(=O)c3cccc(Cl)c3)CC2CS1` (stereo not given) came in with a pKa in data set [1] of 9.7. In addition, the efflux ratio in data set [2] amounted to 10. In data set [3], the Papp stood at 2.9 ×10⁻⁶ cm/s.

Consider `Cl.NC1=N[C@]23CC[C@H](NC(=O)c4cccc(Cl)c4)C[C@@H]2[C@@H](COC3)S1`, for which, in data set [1], the pKa worked out at 9. The efflux ratio in data set [2] was determined as 8.5. In data set [3], the Papp was determined as 2.2 ×10⁻⁶ cm/s.

With `NC1=NC2CCC(OC(=O)c3cccc(Cl)c3)CC2CS1.O=C(O)C(F)(F)F` (stereo not given), in data set [2], the efflux ratio came to 2.7. Further, in data set [3], the Papp was found to be 7.2 ×10⁻⁶ cm/s.

As for `NC1=NC2CCC(NC(=O)c3cccc(Cl)c3)CC2CS1` (stereo not given), the results for the concentration in data set [4] and in data set [6] were 0.75 µM and 9.3 µM, respectively. Also, the Drug metabolism entry in data set [5] is “metabolite_notdetected”.

For `NC1=N[C@]23CC[C@H](NC(=O)c4cccc(Cl)c4)C[C@@H]2[C@@H](COC3)S1`, the concentration in data set [4] was determined as 0.61 µM; in data set [6] it was 6.7 µM. In data set [5], the Drug metabolism entry is reported as “metabolite_notdetected”.

`NC1=NC23CCC(NC(=O)c4cccc(Cl)c4)CC2(COC3)CS1` (racemic) showed a pKa in data set [1] of 8.2.
